In ChEMBL document CHEMBL5042484, “Design of SARS-CoV-2 PLpro Inhibitors for COVID-19 Antiviral Therapy Leveraging Binding Cooperativity” (J Med Chem, 2022):
The source made the active and inactive calls. The calls are words filed in the database; no cut-off is given here.

Legend:
[1] = system: Severe acute respiratory syndrome coronavirus 2; test: Inhibition of SARS-CoV-2 PLpro assessed as viral PLpro-mediated deubiquitination using Ub-AMC as substrate at 30 uM preincubated for 10 mins followed by substrate addition measured for 15 mins by fluorescence plate reader assay
How it was run: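 Run like the RLRGG-AMC PLpro assay (HEPES pH 7.5 buffer, 10 min preincubation, 15 min fluorescence read), but with 80 nM PLpro and 0.5 µM Ub-AMC as substrate.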

[2] = system: Severe acute respiratory syndrome coronavirus 2; test: Inhibition of SARS-CoV-2 PLpro assessed as viral PLpro-mediated deISGylation using ISG-15-AMC as substrate at 30 uM preincubated for 10 mins followed by substrate addition measured for 15 mins by fluorescence plate reader assay
How it was run: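 Run like the RLRGG-AMC PLpro assay (HEPES pH 7.5 buffer, 10 min preincubation, 15 min fluorescence read), but with 4 nM PLpro and 0.5 µM ISG15-AMC as substrate.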

[3] = Inhibition of SARS-CoV-2 PLpro; design: species or system Severe acute respiratory syndrome coronavirus 2
[4] = Inhibition of SARS-CoV-2 PLpro using Z-RLRGG-AMC as substrate preincubated for 10 mins followed by substrate addition measured for 15 mins by fluorescence plate reader assay; design: species or system Severe acute respiratory syndrome coronavirus 2
[5] = Binding affinity to […] sensor chip immobilized His-tagged SARS-CoV-2 PLpro assessed as equilibrium dissociation constant by surface plasmon resonance analysis; design: species or system Severe acute respiratory syndrome coronavirus 2
[6] = system: A549; test: Cytotoxicity against human A549 cells overexpressing ACE2 receptor assessed as cell viability at < 30 uM incubated for 48 hrs by Cell Titer-Glo luminescent assay; format: toxicity, cell-based; details: a549, 48 h
[7] = system: A549; test: Cytotoxicity against human A549 cells overexpressing ACE2 receptor assessed as cell viability at 100 uM incubated for 48 hrs by Cell Titer-Glo luminescent assay; format: toxicity, cell-based; details: a549, 48 h
[8] = system: A549; test: Cytotoxicity against human A549 cells overexpressing ACE2 receptor assessed as cell viability at <50 uM incubated for 48 hrs by Cell Titer-Glo luminescent assay; format: toxicity, cell-based; details: a549, 48 h
[9] = Drug concentration in C57BL/6J mouse plasma at 50 mg/kg, ip measured from 0.5 to 5 hrs by analytical analysis; format: ADME, organism-based; details: in vivo, time 0.5-5 hrs
[10] = system: A549; test: Cytotoxicity against human A549 cells overexpressing ACE2 receptor assessed as cell viability at <10 uM incubated for 48 hrs by Cell Titer-Glo luminescent assay; format: toxicity, cell-based; details: a549, 48 h

With Cc1ccc(NC2CNC2)cc1C(=O)N[C@H](C)c1cccc2ccccc12 the inhibition [1] was “Active” and the inhibition [2] was “Active”.
With Cc1ccc(NC2CNC2)cc1C(=O)N[C@H](C)c1cccc(-c2cccs2)c1 (single isomer, unassigned) the inhibition [1] was “Active” and the inhibition [2] was “Active”.
Compound COC(=O)/C=C/CNC(=O)CNC(=O)[C@H](CN)NC(=O)[C@H](CCc1ccc(O)cc1)NC(C)=O has an IC50 [3] of 50 µM.
COC(=O)/C=C/CNC(=O)CNC(=O)[C@H](CN)NC(=O)[C@H](CCc1nc2ccccc2s1)NC(C)=O showed an IC50 [3] of 50 µM.
With CNC(=O)C[C@@H](NC(=O)c1cc(N(C)C2CNC2)ccc1C)c1cccc2ccccc12 the IC50 [4] was “Not Active” and the Kd [5] was over 1000 µM.
Compound Cc1ccc(N)cc1C(=O)N[C@H](CCO)c1cccc2ccccc12 has an IC50 ([4]; read-out: IC50) of 100 µM.
For Cc1ccc(NC2CNC2)cc1C(=O)N[C@H](C)c1cccc(-c2ccc(CNC3CCCC3)s2)c1, the Kd [5] was 0.235 µM, the inhibition [1] was “Active” and the inhibition [2] was “Active”. For the same compound, the Activity [6] was “Non-Toxic”, the Activity [7] was “Toxic” and the Activity [8] was “Non-Toxic”.
With Cc1ccc(NC2CNC2)cc1C(=O)N[C@H](C)c1cccc(-c2ccc(CN3CCCC3)s2)c1 the inhibition [1] was “Active”, the inhibition [2] was “Active” and the Activity [6] was “Non-Toxic”. The Activity [7] was “Toxic”, the concentration [9] was 12 µM and the Activity [10] was “Non-Toxic”.
For Cc1ccc(N)cc1C(=O)N[C@H](C)c1cccc2ccccc12, the inhibition [1] was “Active” and the inhibition [2] was “Active”.
